This note sets out measurements from ChEMBL document CHEMBL3351752, “Discovery and in vivo evaluation of alcohol-containing benzothiazoles as potent dual-targeting bacterial DNA supercoiling inhibitors” (Bioorg Med Chem Lett, 2014).

Series [1] has as its system Staphylococcus aureus. Put plainly: Antibacterial activity against Staphylococcus aureus ATCC 29213 assessed as growth inhibition. In kind it is functional.
Series [2] deals with Streptococcus pyogenes. Put plainly: Antibacterial activity against Streptococcus pyogenes 51339 assessed as growth inhibition. Type of series: functional.
The subject of series [3] is Streptococcus pyogenes. Description: Antimicrobial activity against Streptococcus pyogenes harboring ParE A53S mutant assessed as growth inhibition. In kind it is functional.
Series [4] concerns Staphylococcus aureus. Description: Antibacterial activity against Staphylococcus aureus ATCC 29213 assessed as growth inhibition in presence of 50% horse serum. Type of series: functional.
The test system of series [5] is Staphylococcus aureus. Description: Inhibition of Staphylococcus aureus DNA gyrase ATPase subunit GyrA2/GyrB2 after 60 mins by malachite green staining assay.
Series [6] relates to Staphylococcus aureus. Put plainly: Antimicrobial activity against Staphylococcus aureus harboring GyrB T173N mutant assessed as growth inhibition. Type of series: functional.
Series [7] relates to Haemophilus influenzae. Description: Antibacterial activity against Haemophilus influenzae 49247 assessed as growth inhibition. Type of series: functional.
Series [8] is described as follows: Fraction unbound in mouse plasma by ultracentrifugation. In kind it is ADME, cell-free. The method, boiled down: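 Compound at 10 µM (1% DMSO) was equilibrated in neat plasma at 37 °C for 60 min. Duplicate aliquots were ultracentrifuged at 250,000g for 4.2 h at 37 °C. Free compound in the plasma-water supernatant was compared with uncentrifuged samples incubated alike. Uncentrifuged samples kept at 20 °C checked degradation, and diltiazem served as stability control. Analysis was by LCMS.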

Values after ≈ are worked out from the molar mass of the structure shown. Where only a bound is given, the exact number is not on record here.

In the case of `CCNC(=O)Nc1nc2cc(-c3cnc([C@@H](O)[C@@H](O)C(F)(F)F)nc3)cc(-c3ccccn3)c2s1` (racemic), the MIC in series [1] was found to be 0.12 µg/mL (≈ 0.238 µM); in series [2], 0.12 µg/mL (≈ 0.238 µM); in series [3] it was 1 µg/mL (≈ 1.98 µM); in series [4], 0.25 µg/mL; in series [6], 0.5 µg/mL (≈ 0.991 µM); in series [7] it was 0.5 µg/mL (≈ 0.991 µM). The molecule further registered an inhibitory concentration in series [5] of 0.004 µg/mL.
Turning to `CCNC(=O)Nc1nc2cc(-c3cnc(C(C)(C)O)nc3)cc(-c3cc(CN4CC[C@@H](OC)C4)ccn3)c2s1`, the MIC was 0.25 µg/mL (≈ 0.456 µM) in series [1], 0.25 µg/mL (≈ 0.456 µM) in series [2], 0.5 µg/mL in series [4] and 4 µg/mL (≈ 7.3 µM) in series [7]. In series [8], the unbound share (fraction unbound) is 0.09. Also, the inhibitory concentration in series [5] was determined as 0.009 µg/mL.
Turning to `CCNC(=O)Nc1nc2cc(-c3cnc([C@@H](O)[C@H](O)C(F)(F)F)nc3)cc(-c3ccccn3)c2s1` (racemic), the MIC in series [1] worked out at 0.06 µg/mL (≈ 0.119 µM); in series [2], 0.12 µg/mL (≈ 0.238 µM); in series [3], 1 µg/mL (≈ 1.98 µM); in series [4], 0.25 µg/mL; in series [6], 0.25 µg/mL (≈ 0.496 µM); in series [7] it was 0.5 µg/mL (≈ 0.991 µM). For the same molecule, the inhibitory concentration in series [5] came out at 0.005 µg/mL.
Turning to `CCNC(=O)Nc1nc2cc(-c3cnc(C4(O)CCCC4)nc3)cc(-c3ccccn3)c2s1`, the MIC in series [1] was 0.03 µg/mL (≈ 0.0651 µM); in series [2] it was 0.12 µg/mL (≈ 0.261 µM); in series [3], 2 µg/mL (≈ 4.34 µM); in series [4] it was 0.5 µg/mL; in series [6], 0.25 µg/mL (≈ 0.543 µM); in series [7], 1 µg/mL (≈ 2.17 µM). In series [5], the inhibitory concentration was 0.005 µg/mL.
As for `CCNC(=O)Nc1nc2cc(-c3cnc(C(O)C(C)(C)C)nc3)cc(-c3ccccn3)c2s1` (racemic), the MIC worked out at 0.12 µg/mL (≈ 0.259 µM) in series [1]; 0.12 µg/mL (≈ 0.259 µM) in series [2]; 2 µg/mL (≈ 4.32 µM) in series [3]; 2 µg/mL in series [4]; 0.25 µg/mL (≈ 0.54 µM) in series [6]. The same molecule had an inhibitory concentration in series [5] of 0.012 µg/mL.
For `CCNC(=O)Nc1nc2cc(-c3cnc(C(O)CO)nc3)cc(-c3ccccn3)c2s1` (racemic), the MIC in series [1] came to 0.12 µg/mL (≈ 0.275 µM); in series [2], 0.12 µg/mL (≈ 0.275 µM); in series [3] it was 2 µg/mL (≈ 4.58 µM); in series [4], 0.5 µg/mL; in series [6], 2 µg/mL (≈ 4.58 µM); in series [7] it was 0.5 µg/mL (≈ 1.15 µM). The molecule also came in with an inhibitory concentration in series [5] of 0.006 µg/mL.
Regarding `CCNC(=O)Nc1nc2cc(-c3cnc(C(C)(C)O)nc3)cc(-c3cc(CN4CC(OC)C4)ccn3)c2s1`, the MIC in series [1] worked out at 0.12 µg/mL (≈ 0.225 µM); in series [2] it was 0.12 µg/mL (≈ 0.225 µM); in series [4], 0.25 µg/mL; in series [7] it was 2 µg/mL (≈ 3.75 µM). The fraction unbound in series [8] was 0.11. The same molecule had an inhibitory concentration in series [5] of 0.011 µg/mL.
`CCNC(=O)Nc1nc2cc(-c3cnc(C4(O)CCCCC4)nc3)cc(-c3ccccn3)c2s1`: the MIC in series [1] is 8 µg/mL (≈ 16.9 µM); in series [2] it was 8 µg/mL (≈ 16.9 µM); in series [3], > 16 µg/mL; in series [6], > 16 µg/mL; in series [7] it was > 16 µg/mL. Besides, the inhibitory concentration in series [5] was found to be 0.054 µg/mL.
`CCNC(=O)Nc1nc2cc(-c3cnc(C(C)(C)O)nc3)cc(-c3cc(CNC4CC4)ccn3)c2s1`: the MIC in series [1] turned out to be 0.12 µg/mL (≈ 0.238 µM); in series [2], 0.12 µg/mL (≈ 0.238 µM); in series [4], 0.25 µg/mL; in series [7], 2 µg/mL (≈ 3.97 µM). Also, the free fraction (fraction unbound) in series [8] was 0.056. The molecule also displayed an inhibitory concentration in series [5] of 0.006 µg/mL.
In the case of `CCNC(=O)Nc1nc2cc(-c3cnc(C(C)(O)CO)nc3)cc(-c3ccccn3)c2s1` (racemic), the MIC is 0.12 µg/mL (≈ 0.266 µM) in series [1]; 0.12 µg/mL (≈ 0.266 µM) in series [2]; 2 µg/mL (≈ 4.44 µM) in series [3]; 0.25 µg/mL in series [4]; 1 µg/mL (≈ 2.22 µM) in series [6]; 0.5 µg/mL (≈ 1.11 µM) in series [7]. In series [5], the inhibitory concentration stood at 0.006 µg/mL.
Consider `CCNC(=O)Nc1nc2cc(-c3cnc(C4(O)CCOCC4O)nc3)cc(-c3ccccn3)c2s1` (racemic), for which the MIC in series [1] amounted to 0.5 µg/mL (≈ 1.02 µM); in series [2], 0.12 µg/mL (≈ 0.244 µM); in series [3] it was 2 µg/mL (≈ 4.06 µM); in series [4], 0.5 µg/mL; in series [6], 4 µg/mL (≈ 8.12 µM); in series [7], 2 µg/mL (≈ 4.06 µM). This molecule also showed an inhibitory concentration in series [5] of 0.009 µg/mL.
As for `CCNC(=O)Nc1nc2cc(-c3cnc(C4(O)CCNCC4)nc3)cc(-c3ccccn3)c2s1`, the MIC is 8 µg/mL (≈ 16.8 µM) in series [1]; 2 µg/mL (≈ 4.21 µM) in series [2]; > 16 µg/mL in series [3]; 4 µg/mL in series [4]; > 16 µg/mL in series [6]; > 16 µg/mL in series [7]. The molecule further registered an inhibitory concentration in series [5] of 0.01 µg/mL.
On to `CCNC(=O)Nc1nc2cc(-c3cnc(C(O)C4CC4)nc3)cc(-c3ccccn3)c2s1` (racemic), for which the MIC in series [1] is 0.06 µg/mL (≈ 0.134 µM); in series [2], 0.06 µg/mL (≈ 0.134 µM); in series [3], 1 µg/mL (≈ 2.24 µM); in series [4] it was 0.25 µg/mL; in series [6] it was 0.25 µg/mL (≈ 0.56 µM); in series [7] it was 0.5 µg/mL (≈ 1.12 µM). In series [5], this molecule came in with an inhibitory concentration of 0.008 µg/mL.
